# The list is not random: actives were taken first. Their share in the collection is about 2.6%.
# E-sel inducer: E-selectin induction in HUVECs, primary screen, imaging, HUVEC, immunofluorescence imaging, single point; P16581; normalized: neutral wells 0, TNF-alpha wells 100; activation, % at 7.58 µM; actives 0.37% (n = 260,000);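 active means mean E-selectin-positive cell signal at least 10% of the positive control, reached in at least 60% of replicates, without over 20% cell loss; inconclusive means no rule given, readout overlaps actives, possibly toxicity-flagged; inactive means the rest, including those meeting only one limit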
#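 System: HUVEC / Compound: single concentration / Signal: immunofluorescence imaging / Read-out: percent E-selectin-positive cells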
# AF4-AF9 inh: inhibitors of AF4 peptide binding to AF9, primary screen, biochemical, AlphaScreen, biotin-AF4 peptide, FLAG-AF9, single point. Protein AF-9 (Homo sapiens), P42568. inhibition, % at 10 µM. actives 0.47% (n = 350,000);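 active means every replicate reaching a set inhibition limit, whatever the replicate mean, cut at about 25% in these data; inconclusive means mean inhibition reaches that limit but some replicates miss it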
# Target sequence (P42568 whole entry, looked up): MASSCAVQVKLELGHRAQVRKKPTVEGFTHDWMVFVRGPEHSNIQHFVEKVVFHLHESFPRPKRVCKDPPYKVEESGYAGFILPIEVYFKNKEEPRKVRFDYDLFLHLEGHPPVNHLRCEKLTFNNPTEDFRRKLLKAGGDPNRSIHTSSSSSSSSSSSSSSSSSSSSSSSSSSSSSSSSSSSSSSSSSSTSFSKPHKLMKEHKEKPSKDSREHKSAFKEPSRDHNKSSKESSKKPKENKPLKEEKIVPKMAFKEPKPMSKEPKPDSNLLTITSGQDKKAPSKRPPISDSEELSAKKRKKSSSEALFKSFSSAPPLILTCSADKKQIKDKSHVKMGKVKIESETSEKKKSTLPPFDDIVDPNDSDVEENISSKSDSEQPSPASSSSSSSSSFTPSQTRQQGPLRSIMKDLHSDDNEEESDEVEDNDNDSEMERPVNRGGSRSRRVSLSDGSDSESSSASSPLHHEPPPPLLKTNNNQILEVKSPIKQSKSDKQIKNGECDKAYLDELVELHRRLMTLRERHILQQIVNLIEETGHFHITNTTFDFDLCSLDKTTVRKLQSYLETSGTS
# RAD54 inh: inhibitors of human RAD54 branch migration, primary screen, biochemical, fluorescence, single point. DNA repair and recombination protein RAD54-like (Homo sapiens), Q92698. actives 0.14% (n = 360,000). RAD54 Holliday junction branch migration, FAM/BHQ fluorescence. inhibition, % at 10.4 µM;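 active means mean normalized replicate activity at least 40 and at least half of replicates scoring 40 or more; inconclusive means only one of the two criteria met; inactive means mean below 40 and under half of replicates reaching 40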;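 further: inhibitors cause a drop in the FAM fluorescence signal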
# GSIS activator: GLuc luminescence reporter in INS-1E cells, primary screen for activators of glucose-dependent secretion of insulin | activation, % at 16.6 µM | actives 0.61% (n = 370,000) | INS-1E GLuc reporter insulin secretion, 2-3 h;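 active means lowest replicate activation of at least 40%, so every replicate reaches that level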
# RAD52 anneal inh: RAD52 DNA annealing inhibitors, primary screen, biochemical, FRET, single point, set 2; inhibition, % at 18.7 µM; actives 0.46% (n = 360,000); recombinant RAD52 DNA annealing, FRET fluorescence;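 active means every replicate showing at least 50% inhibition; inconclusive means mean inhibition at least 50% but not in every replicate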
# Ecoli rRNA inh: reduced GFP signal of wild-type E. coli, primary screen, bacterial rRNA inhibitor project, GFP/RFP fluorescence, OD600, single point; actives 1.6% (n = 350,000); AID 720706, 2013; E. coli WT GFP vs humanized-ribosome RFP mutants, 24 h; stronger effect = lower value; DMSO median 0, no signal -100; GFP signal change (wild-type ribosome), % (test concentration not listed);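 active means significant combined selectivity score with lowered wild-type GFP, culture density cut under 30%, mutant RFP and density less affected; inactive means any of these conditions unmet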
# AID977621: growth inhibition of wild-type GFP E. coli, dose response, H69 mutant RFP, cherry-pick; shares compounds with Ecoli rRNA inh; E. coli wild-type GFP strain growth, fluorescence, 24 h; activity change, negative = inhibition at 50 µM; 1,900 tested, under 10 active; AID 977621, 2014;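 active means Wild-type ribosome reporter drop at least double the humanized mutant ribosome reporter drop, growth loss under a set limit; inconclusive means no clear call, values can overlap the other calls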;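 further: wild-type GFP and H69 mutant RFP strains grown together 50/50 in each well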
# AID977628: E. coli growth inhibition, wild-type GFP versus h24 humanized RFP strain, dose response, h24 mutant RFP vs wild-type GFP, cherry-pick | shares compounds with Ecoli rRNA inh | E. coli WT GFP strain growth, fluorescence, 24 h | activity change, negative = inhibition at 50 µM | 1,900 tested, under 10 active;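 active means compound lowering the normal-ribosome reporter at least twice as much as the humanized-ribosome reporter, growth loss under a set limit; inconclusive means no clear call, values can overlap the other calls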;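 further: wild-type GFP and h24 humanized RFP strains co-cultured 1 to 1 per well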
# Hits are given with their value; . = inactive; ? = inconclusive; / = not tested or not shown.
SMILES,E-sel inducer,AF4-AF9 inh,RAD54 inh,GSIS activator,RAD52 anneal inh,Ecoli rRNA inh,AID977621,AID977628
O=C(Nc1ccc2c(c1)[C@@H]1C[C@H](CC(=O)N3CCOCC3)O[C@H](CO)[C@@H]1O2)c1cccnc1,.,.,.,.,.,.,/,/
O/N=C/c1ccccc1Oc1ccccc1,/,/,.,.,/,/,/,/
CCc1ccc(CN2CCCC(CNS(=O)(=O)c3ccc(OC)cc3)C2)cc1 (stereo unspecified),/,.,/,.,.,-22,.,?
CCOc1ccc(CN(C)C(=O)c2ccc(NS(=O)(=O)c3ccc4[nH]c(=O)[nH]c4c3)cc2)cc1,.,.,.,.,.,-17,.,?
Cc1nnc2sc(SCC(=O)Nc3ccc(Br)cc3)nn2c1=O,.,.,/,.,.,-23.8,.,/
C[C@H](CO)N1C[C@H](C)[C@H](CN(C)C(=O)Nc2ccc(F)cc2)Oc2c(NC(=O)Nc3ccccc3)cccc2C1=O,.,.,.,.,.,-22.9,.,?
O=C(NCC[C@@H]1CC[C@@H](NC(=O)C2CCCC2)[C@H](CO)O1)c1cc(Cl)cc(Cl)c1,.,.,.,.,.,.,/,/
CCCC#C/C(CCC)=C1\c2ccccc2C(=O)N1c1ccccc1,.,.,/,.,.,-16,.,?
CCc1cc(C(=O)c2ccc(OC)cc2)c(NC(=O)CN2CCCC2)s1,.,.,.,.,.,.,/,/
O=C(Nc1nc2ccccc2n1CCN1CCOCC1)c1ccccc1,/,.,.,.,.,-16,.,.
Cn1c(CCN2CCOCC2)nc2cc(NC(=O)c3cccs3)ccc21,/,.,/,.,.,-18,.,?
C[C@H]1CN([C@@H](C)CO)C(=O)c2c(c3ccccc3n2C)-c2ccccc2CO[C@@H]1CN(C)Cc1ccncc1,.,.,.,.,.,-29,/,.
Cc1cccc(NC(=O)/C(C#N)=C/c2ccccc2O)n1,/,.,.,.,.,.,/,/
CCn1ncc(Br)c1C(=O)Nc1ccc2c(c1)OCCO2,.,.,/,.,.,-20.9,/,.
Cc1ccc([C@@H]2CC=C(C(=O)O)CN2S(=O)(=O)c2ccc(C)cc2)cc1,/,.,.,.,.,.,/,/
C[C@@H]1CN([C@H](C)CO)C(=O)c2cccc(NC(=O)c3ccc(-c4nccs4)cc3)c2O[C@H]1CN(C)S(=O)(=O)c1ccc(Cl)cc1,.,.,.,.,.,.,/,/
N#Cc1nc(COc2cccc(Cl)c2)oc1N1CCCC1,.,?,.,.,.,-33,.,.
C[C@@H]1CN([C@H](C)CO)C(=O)c2cccc(NC(=O)Nc3ccc4c(c3)OCO4)c2O[C@@H]1CN(C)C(=O)Nc1ccc2c(c1)OCO2,.,.,.,.,.,-18.6,.,?
CC(C)C(=O)Nc1ccc2c(c1)C(=O)N(C)[C@H]1CC[C@H](CC(=O)NCc3ccccc3F)O[C@H]1CO2,.,/,.,.,/,.,/,/
Fc1ccc(Br)cc1SCCc1ccncc1,.,.,.,.,.,-25,.,.
CC(C)NC(=O)N(C)C[C@@H]1Oc2ccccc2CC(=O)N(C)C[C@@H]1C,/,/,/,.,/,.,/,/
COC(=O)[C@@H](Cc1c[nH]c2ccccc12)NCc1cccc(B(O)O)c1,.,.,.,.,.,-20,?,/
COc1ccc(C(=O)c2cnc[nH]2)cc1,/,.,.,.,.,.,/,/

# Compound activity as filed in PubChem BioAssay.
